# In article PMC7993274 (Clinical and Translational Science, 2020):
# Columns and labels:
# MRP3 = conditions: cited from earlier work
# [1] = system: CYP1A2, CYP2D6, and CYP3A; conditions: cited from earlier work
# [2] = pH 6.5; background statement, no reference given; cited from earlier work
# OATP1B1 = conditions: cited from earlier work
# [3] = rats, preclinical studies; cited from earlier work
# [4] = system: sodium/Na+ taurocholate co‐transporting polypeptide; conditions: cited from earlier work
# [5] = Treatment-emergent adverse events, MAD period and b.i.d. cohort; assay type: in vivo, human
# Summary of the method: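 Double-blind, placebo-controlled study in healthy men and nonchildbearing women aged 18–55 y. The SAD period gave one fasted oral dose; the MAD period gave fed dosing q.d. for 10 days, plus a separate b.i.d. cohort. TEAEs, serious AEs and discontinuation AEs were monitored ≥28 days after the last dose. Vital signs, physical exam, 12-lead ECG, hematology, clinical chemistry and urinalysis were also recorded. Data summarized descriptively.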
# CYP3A4 = experiment: 6‐beta‐hydroxycortisol/cortisol ratio; assay type: in vivo, human; conditions: participants receiving PF‐06826647
# MRP2 = conditions: cited from earlier work
# [6] = MAD Japanese cohort 400 mg q.d. (n = 5)
# [7] = b.i.d. cohort 200 mg b.i.d. (n = 7)
compound,measurement,setting,value
Cn1cc(-c2cn3nccc3c(-c3cnn([C@]4(CC#N)C[C@@H](C#N)C4)c3)n2)cn1 [PF‐06826647],inhibition of transporter protein MRP3,MRP3,minimal inhibition
same,major human clearance pathway,[1],"cytochrome P450 (CYP)‐mediated (via CYP1A2, CYP2D6, and CYP3A) metabolism"
same,solubility,[2],~ 0.3 μg/mL
same,inhibition of transporter protein OATP1B1,OATP1B1,minimal inhibition
same,drug clearance via renal and biliary excretion,[3],limited drug clearance via renal and biliary excretion
same,inhibition of sodium/Na+ taurocholate co‐transporting polypeptide,[4],minimal inhibition
same,AEs,[5]; MAD 30 mg q.d. (n = 6),2 n
same,AEs leading to permanent discontinuation of study drug,[5]; MAD 30 mg q.d. (n = 6),0 n
same,AEs leading to study drug dose reduction or interruption,[5]; MAD 30 mg q.d. (n = 6),0 n
same,Participants with AE,[5]; MAD 30 mg q.d. (n = 6),2 (33.3) n (%)
same,Participants with TEAEs: Alanine aminotransferase increased,[5]; MAD 30 mg q.d. (n = 6),0 n (%)
same,Participants with TEAEs: Blood creatinine increased,[5]; MAD 30 mg q.d. (n = 6),0 n (%)
same,Participants with TEAEs: Constipation,[5]; MAD 30 mg q.d. (n = 6),1 (16.7) n (%)
same,Participants with TEAEs: Dysuria,[5]; MAD 30 mg q.d. (n = 6),0 n (%)
same,Participants with TEAEs: Gastrointestinal disorders (SOC),[5]; MAD 30 mg q.d. (n = 6),2 (33.3) n (%)
same,Participants with TEAEs: Headache,[5]; MAD 30 mg q.d. (n = 6),0 n (%)
same,Participants with TEAEs: Investigations (SOC),[5]; MAD 30 mg q.d. (n = 6),0 n (%)
same,Participants with TEAEs: Nausea,[5]; MAD 30 mg q.d. (n = 6),1 (16.7) n (%)
same,Participants with TEAEs: Nervous system disorders (SOC),[5]; MAD 30 mg q.d. (n = 6),0 n (%)
same,Participants with TEAEs: Renal and urinary disorders (SOC),[5]; MAD 30 mg q.d. (n = 6),0 n (%)
same,SAEs,[5]; MAD 30 mg q.d. (n = 6),0 n
same,Severe AEs,[5]; MAD 30 mg q.d. (n = 6),0 n
same,AEs,[5]; MAD 100 mg q.d. (n = 6),1 n
same,AEs leading to permanent discontinuation of study drug,[5]; MAD 100 mg q.d. (n = 6),0 n
same,AEs leading to study drug dose reduction or interruption,[5]; MAD 100 mg q.d. (n = 6),0 n
same,Participants with AE,[5]; MAD 100 mg q.d. (n = 6),1 (16.7) n (%)
same,Participants with TEAEs: Alanine aminotransferase increased,[5]; MAD 100 mg q.d. (n = 6),0 n (%)
same,Participants with TEAEs: Blood creatinine increased,[5]; MAD 100 mg q.d. (n = 6),1 (16.7) n (%)
same,Participants with TEAEs: Constipation,[5]; MAD 100 mg q.d. (n = 6),0 n (%)
same,Participants with TEAEs: Dysuria,[5]; MAD 100 mg q.d. (n = 6),0 n (%)
same,Participants with TEAEs: Gastrointestinal disorders (SOC),[5]; MAD 100 mg q.d. (n = 6),0 n (%)
same,Participants with TEAEs: Headache,[5]; MAD 100 mg q.d. (n = 6),0 n (%)
same,Participants with TEAEs: Investigations (SOC),[5]; MAD 100 mg q.d. (n = 6),1 (16.7) n (%)
same,Participants with TEAEs: Nausea,[5]; MAD 100 mg q.d. (n = 6),0 n (%)
same,Participants with TEAEs: Nervous system disorders (SOC),[5]; MAD 100 mg q.d. (n = 6),0 n (%)
same,Participants with TEAEs: Renal and urinary disorders (SOC),[5]; MAD 100 mg q.d. (n = 6),0 n (%)
same,SAEs,[5]; MAD 100 mg q.d. (n = 6),0 n
same,Severe AEs,[5]; MAD 100 mg q.d. (n = 6),0 n
same,AEs,[5]; MAD 400 mg q.d. (n = 6),1 n
same,AEs leading to permanent discontinuation of study drug,[5]; MAD 400 mg q.d. (n = 6),0 n
same,AEs leading to study drug dose reduction or interruption,[5]; MAD 400 mg q.d. (n = 6),0 n
same,Participants with AE,[5]; MAD 400 mg q.d. (n = 6),1 (16.7) n (%)
same,Participants with TEAEs: Alanine aminotransferase increased,[5]; MAD 400 mg q.d. (n = 6),0 n (%)
same,Participants with TEAEs: Blood creatinine increased,[5]; MAD 400 mg q.d. (n = 6),1 (16.7) n (%)
same,Participants with TEAEs: Constipation,[5]; MAD 400 mg q.d. (n = 6),0 n (%)
same,Participants with TEAEs: Dysuria,[5]; MAD 400 mg q.d. (n = 6),0 n (%)
same,Participants with TEAEs: Gastrointestinal disorders (SOC),[5]; MAD 400 mg q.d. (n = 6),0 n (%)
same,Participants with TEAEs: Headache,[5]; MAD 400 mg q.d. (n = 6),0 n (%)
same,Participants with TEAEs: Investigations (SOC),[5]; MAD 400 mg q.d. (n = 6),1 (16.7) n (%)
same,Participants with TEAEs: Nausea,[5]; MAD 400 mg q.d. (n = 6),0 n (%)
same,Participants with TEAEs: Nervous system disorders (SOC),[5]; MAD 400 mg q.d. (n = 6),0 n (%)
same,Participants with TEAEs: Renal and urinary disorders (SOC),[5]; MAD 400 mg q.d. (n = 6),0 n (%)
same,SAEs,[5]; MAD 400 mg q.d. (n = 6),0 n
same,Severe AEs,[5]; MAD 400 mg q.d. (n = 6),0 n
same,AEs,"[5]; MAD 1,200 mg q.d. (n = 5)",1 n
same,AEs leading to permanent discontinuation of study drug,"[5]; MAD 1,200 mg q.d. (n = 5)",0 n
same,AEs leading to study drug dose reduction or interruption,"[5]; MAD 1,200 mg q.d. (n = 5)",0 n
same,Participants with AE,"[5]; MAD 1,200 mg q.d. (n = 5)",1 (20.0) n (%)
same,Participants with TEAEs: Alanine aminotransferase increased,"[5]; MAD 1,200 mg q.d. (n = 5)",0 n (%)
same,Participants with TEAEs: Blood creatinine increased,"[5]; MAD 1,200 mg q.d. (n = 5)",1 (20.0) n (%)
same,Participants with TEAEs: Constipation,"[5]; MAD 1,200 mg q.d. (n = 5)",0 n (%)
same,Participants with TEAEs: Dysuria,"[5]; MAD 1,200 mg q.d. (n = 5)",0 n (%)
same,Participants with TEAEs: Headache,"[5]; MAD 1,200 mg q.d. (n = 5)",0 n (%)
same,Participants with TEAEs: Investigations (SOC),"[5]; MAD 1,200 mg q.d. (n = 5)",1 (20.0) n (%)
same,Participants with TEAEs: Nausea,"[5]; MAD 1,200 mg q.d. (n = 5)",0 n (%)
same,Participants with TEAEs: Nervous system disorders (SOC),"[5]; MAD 1,200 mg q.d. (n = 5)",0 n (%)
same,Participants with TEAEs: Renal and urinary disorders (SOC),"[5]; MAD 1,200 mg q.d. (n = 5)",0 n (%)
same,SAEs,"[5]; MAD 1,200 mg q.d. (n = 5)",0 n
same,Severe AEs,"[5]; MAD 1,200 mg q.d. (n = 5)",0 n
same,AEs,[5]; [6],2 n
same,AEs leading to permanent discontinuation of study drug,[5]; [6],0 n
same,AEs leading to study drug dose reduction or interruption,[5]; [6],0 n
same,Participants with AE,[5]; [6],1 (20.0) n (%)
same,Participants with TEAEs: Alanine aminotransferase increased,[5]; [6],1 (20.0) n (%)
same,Participants with TEAEs: Blood creatinine increased,[5]; [6],0 n (%)
same,Participants with TEAEs: Constipation,[5]; [6],0 n (%)
same,Participants with TEAEs: Dysuria,[5]; [6],0 n (%)
same,Participants with TEAEs: Gastrointestinal disorders (SOC),[5]; [6],0 n (%)
same,Participants with TEAEs: Headache,[5]; [6],1 (20.0) n (%)
same,Participants with TEAEs: Investigations (SOC),[5]; [6],1 (20.0) n (%)
same,Participants with TEAEs: Nausea,[5]; [6],0 n (%)
same,Participants with TEAEs: Nervous system disorders (SOC),[5]; [6],1 (20.0) n (%)
same,Participants with TEAEs: Renal and urinary disorders (SOC),[5]; [6],0 n (%)
same,SAEs,[5]; [6],0 n
same,Severe AEs,[5]; [6],0 n
same,AEs,[5]; [7],3 n
same,AEs leading to permanent discontinuation of study drug,[5]; [7],0 n
same,AEs leading to study drug dose reduction or interruption,[5]; [7],0 n
same,Participants with AE,[5]; [7],3 (42.9) n (%)
same,Participants with TEAEs: Alanine aminotransferase increased,[5]; [7],0 n (%)
same,Participants with TEAEs: Blood creatinine increased,[5]; [7],3 (42.9) n (%)
same,Participants with TEAEs: Constipation,[5]; [7],0 n (%)
same,Participants with TEAEs: Dysuria,[5]; [7],0 n (%)
same,Participants with TEAEs: Gastrointestinal disorders (SOC),[5]; [7],0 n (%)
same,Participants with TEAEs: Headache,[5]; [7],0 n (%)
same,Participants with TEAEs: Investigations (SOC),[5]; [7],3 (42.9) n (%)
same,Participants with TEAEs: Nausea,[5]; [7],0 n (%)
same,Participants with TEAEs: Nervous system disorders (SOC),[5]; [7],0 n (%)
same,Participants with TEAEs: Renal and urinary disorders (SOC),[5]; [7],0 n (%)
same,SAEs,[5]; [7],0 n
same,Severe AEs,[5]; [7],0 n
same,6‐beta‐hydroxycortisol/cortisol ratio,CYP3A4,no clinically meaningful alteration
same,inhibition of transporter protein MRP2,MRP2,minimal inhibition
